How the values were obtained:
[1] = melting temperature; fluorescence melt of hairpins on a sequencing array, two-state fit, raised by 9.35 °C to match UV melts; settings: sodium 0.088 M
Outline: (§1)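 On a sequenced MiSeq flow cell, library hairpins with annealed Cy3 and quencher oligos were imaged for Cy3 fluorescence in 2.5 °C steps up to 60 °C, in 50 mM Na-HEPES pH 8.0, 25 mM NaCl. Normalisation used pre-quench Cy3 and control constructs. Bootstrapped two-state fits gave melting temperature and folding enthalpy, combined by inverse variance across four replicates and with fitted temperatures raised by 9.35 °C to match UV melts.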

[2] = folding enthalpy; higher = less favourable; fluorescence melt of hairpins on a sequencing array, two-state fit; settings: sodium 0.088 M
Outline: as §1

Row | Sequence | Tm [1] [°C] | folding enthalpy [2] [kcal/mol]
1 | GTAAGAGGAAACTCTTGC (.(((((....))))).) | 38.7 | -25
2 | GTATCAGCGAAAGCTTAC (((..(((....)))))) | 26.3 | -8.4
3 | GAACCGGGAAACCGATTC (((.(((....))).))) | 39.2 | -26.4
4 | GGGACCGAAAGGTGTCCC ((((((....)))..))) | 51.3 | -23.4
5 | GTATTCGGAAACGGATAC ((((.((....)).)))) | 45.1 | -33.2
6 | GGATAGCCGAAAGGCTCC (((..(((....)))))) | 38.1 | -9.11
7 | GAGTCGGGAAACCGACCC (.(((((....))))).) | 42 | -10.8
8 | GCCCAGCGAAAGCCGTGC ((.(.((....)).).)) | 27.1 | -7.02
9 | GCGCGTACGAAAGTACGC (((..(((....)))))) | 63.2 | -6.65
10 | GAAGCCGAAAGGCTCTTC ((((((....)))..))) | 56.6 | -20.8
11 | GTCCCCACGAAAGTGGAC (((..(((....)))))) | 29.3 | -6.73
12 | GGTCACGAAAGTGTCACC ((((((....)))..))) | 37.9 | -13.3
13 | GCGCTCGAAAGAGTACGC ((((((....)))..))) | 50 | -25.6
14 | GAAGCCGAAAGGCAGTTC ((((((....)))..))) | 30 | -9.04
15 | GTTCATGGAAACATGGAC ((.((((....)))).)) | 46.3 | -27.7
16 | GTTAACGGAAACGTCAAC (((.(((....))).))) | 34.2 | -15.2
17 | GACTACGAAAGTATAGTC ((((((....)))..))) | 36.8 | -23.3
18 | GCAACGCGAAAGCGCGGC ((..(((....)))..)) | 48.1 | -14.8
19 | CGCCCGGAAACGGGGGCG ((((((....)))..))) | 68.6 | -12.5
20 | GTCTGTGGAAACACAGGC (.(((((....))))).) | 53.7 | -32.4
21 | GATCTCGAACGAGATC ((((((....)))))) | 60.2 | -40.8
22 | GATCATGCGGATGATC ((((((....)))))) | 47 | -34.1
23 | GGCTGCCGAAAGGCGCC (((.(((....)))))) | 68.3 | -18.9

Row | Sequence | Tm [1] [°C] | folding enthalpy [2] [kcal/mol]
24 | GAAATTGGAAACAATTCC (.(((((....))))).) | 30.5 | -22.9
25 | GAGTGCGAAAGCAGCTC ((((((....))).))) | 51.3 | -19.9
26 | GTGGACGAAAGTCAGCAC ((((((....)))..))) | 40.3 | -16.1
27 | GCTGTACCGAAAGGTAGC (((..(((....)))))) | 43.7 | -15.4
28 | GTTCTTGGAAACAGGAAC ((((.((....)).)))) | 39.9 | -34.1
29 | GGGTCCGAAAGGAGCCC ((((((....))).))) | 68.5 | -15.6
30 | GCGTGGCACGC ((((...)))) | 56.8 | -31.8
31 | GTCCGTGCGAAAGCAGAC (((..(((....)))))) | 32.4 | -13.8
32 | GATGCAGGAAACCGCATC (((((.(....).))))) | 49.9 | -33.5
33 | GATCGTCGTTACGATC ((((((....)))))) | 55.6 | -36
34 | GCGAATACGAAAGTACGC (((..(((....)))))) | 44.9 | -25
35 | CGCCCGGAAACGGTGGCG ((((((....)))..))) | 54.9 | -28.6
36 | GAATGCCGAAAGGCTTTC (((.(((....))).))) | 48 | -21.7
37 | GGAAGTGGAAACACTTTC (.(((((....))))).) | 45.2 | -26.6
38 | GCGAACGAAAGTTGTCGC ((((((....)))..))) | 44.1 | -26.2
39 | GATGGTGGAAACGTCATC ((((..(....)..)))) | 33.3 | -19.6
40 | GGTGTTGGAAACGACATC (.(((.(....).))).) | 33.2 | -21.3
41 | GAAAATCCGAAAGGATTC (((..(((....)))))) | 33.4 | -11.8
42 | GATCTAATAATAGATC ((((((....)))))) | 35.5 | -22
43 | GTAAGCGGAAACGTTTGC (.((.((....)).)).) | 31.9 | -14.9
44 | GATCGAGTATCGATC ((((((...)))))) | 59.6 | -40.9
45 | GCACTGCGAAAGCCGTGC ((((.((....)).)))) | 63.3 | -37.2
46 | GCCTTGCGAAAGCCAAGC ((.(.((....)).).)) | 39 | -8.85
